This passage reports CC50, selectivity ratio and IC50 results from ChEMBL document CHEMBL4837211, “Adamantane derivatives as potential inhibitors of p37 major envelope protein and poxvirus reproduction. Design, synthesis and antiviral activity” (Eur J Med Chem, 2021).

The test system of one data set is Vero. The experiment in a line: (§1) Cytotoxicity against African green monkey Vero cells assessed as reduction in cell viability by neutral red dye based colorimetric analysis. To be noted: chlorocebus sabaeus, vero. In outline: (§2)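 Vero monolayers are grown in DMEM with 5% FBS, gentamicin and amphotericin B, and assayed in the same medium with 2% serum. Each compound is tested as 8 three-fold dilutions, starting at 1, 10 or 100 µg/ml, added before 1000 pfu/well virus. After 4 days, neutral red is added for 1.5 h, cells are washed and lysed, and OD is read. CC50 and IC50 are derived from OD values.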

A short description of data set [1]: as §1. Conditions: chlorocebus sabaeus, Vero cells. In outline:
as §2

Data set [2] relates to p37 (Vaccinia virus Copenhagen). Briefly: Selectivity index, ratio of CC50 for African green monkey Vero cells to IC50 for inhibition of p37 in Vaccinia virus Copenhagen infected in African green monkey Vero cells. The class given is toxicity. Conditions: read-out: Ratio CC50/IC50.
Data set [3] is described as follows: cells. The class given is cell-based. Conditions: Cowpox virus, Vero, 96 h.
Data set [4] concerns p37 (Cowpox virus Grishak). The experiment in a line: Selectivity index, ratio of CC50 for African green monkey Vero cells to IC50 for inhibition of p37 in Cowpox virus Grishak infected in African green monkey Vero cells. In kind it is toxicity. To be noted: read-out: Ratio CC50/IC50.
Data set [5] is described as follows: cells. In kind it is cell-based. Conditions: Ectromelia virus, Vero, 96 h.
Data set [6] has as its system p37 (Ectromelia virus K1). Briefly: Selectivity index, ratio of CC50 for African green monkey Vero cells to IC50 for inhibition of p37 in Ectromelia virus K1 infected in African green monkey Vero cells. In kind it is toxicity. To be noted: read-out: Ratio CC50/IC50.

Each structure is given as a SMILES string.

One may read the CC50 as the concentration that lowers cell viability or growth by half. The IC50 is the concentration at which inhibition is half-maximal.

Regarding `CC12CC3CC(C)(C1)CC(NC(=O)c1ccc(C(F)(F)F)cc1)(C3)C2`, the CC50 in the data set on Vero came to 20.5 µM.

Turning to `O=C(NNC(=O)C12CC3CC(CC(C3)C1)C2)c1ccc(C(F)(F)F)cc1`, in data set [1], the CC50 is more than 273 µM. Further, the selectivity ratio in data set [2] was more than 255; in data set [4], more than 57; in data set [6], more than 273. In addition, the IC50 in “cells [3]” was 4.77 µM; in the data set “cells [5]” it was 1 µM.

For `O=C(NNC1C2CC3CC1CC(Cl)(C3)C2)c1ccc(C(F)(F)F)cc1` (stereo not drawn), the CC50 in data set [1] was approximately 215 µM. Also, the selectivity ratio in data set [2] was 61; in data set [4], 20.7; in data set [6], 27.5. Also, the IC50 in the data set “cells [3]” was 10.4 µM; in the data set “cells [5]”, 7.8 µM.

Consider `O=C(NNC12CC3CC(CC(C3)C1)C2)c1ccc(C(F)(F)F)cc1`, for which, in data set [1], the CC50 is 2.8 µM.

With `C/C(=N\NC(=O)c1ccc(C(F)(F)F)cc1)C12CC3CC(CC(C3)C1)C2`, in the data set on Vero, the CC50 is more than 274 µM. Besides, the selectivity ratio in data set [2] is more than 26; in data set [4], more than 23; in data set [6] it was more than 25. Also, the IC50 in the data set “cells [3]” was 11.9 µM; in “cells [5]” it was 10.9 µM.

Regarding `CC12CC3CC(C1)CC(NC(=O)c1ccc(C(F)(F)F)cc1)(C3)C2`, in the data set on Vero, the CC50 was more than 296 µM. Further, the results for the selectivity ratio in data set [2], in data set [4] and in data set [6] were more than 33, more than 19 and more than 72, respectively. Further, the IC50 was determined as 15.6 µM in the data set “cells [3]” and 4.1 µM in the data set “cells [5]”.

Regarding `O=C(NNC1C2CC3CC(C2)CC1C3)c1ccc(C(F)(F)F)cc1` (stereo not drawn), the CC50 in data set [1] was more than 296 µM. Besides, the selectivity ratio is more than 103 in data set [2], more than 72 in data set [4] and more than 118 in data set [6]. Further, the figures for the IC50 in the data set “cells [3]” and in the data set “cells [5]” were 4.06 µM and 2.5 µM, respectively.

On to `O=C(NCC12CC3CC(CC(C3)C1)C2)c1ccc(Br)cc1`, for which the CC50 in the data set on Vero amounted to 238 µM. For the same molecule, the figures for the selectivity ratio in data set [2] and in data set [6] were 28 and 136, respectively. In addition, 1.75 µM corresponded to half-maximal inhibition in the data set “cells [5]” (IC50).

On to `O=C(NC12CC3CC(CC(C3)C1)C2)c1ccc(C(F)(F)F)cc1`, for which, in the data set with Vero, the CC50 is more than 309 µM. In addition, the results for the selectivity ratio in data set [2], in data set [4] and in data set [6] were more than 2320, more than 333 and more than 628, respectively. Further, the concentration for half-maximal inhibition (IC50) in the data set “cells [3]” was 0.928 µM; in “cells [5]” it was 0.492 µM.

Regarding `CCC12CC3CC(C1)CC(C(=O)NNC(=O)c1ccc(C(F)(F)F)cc1)(C3)C2`, the CC50 in data set [1] came out at 47 µM. Moreover, the selectivity ratio in data set [2] amounted to 3.75.

As for `O=C(NC1C2CC3CC(C2)CC1C3)c1ccc(Br)cc1` (stereo not drawn), in the data set on Vero, the 50% cytotoxic concentration (CC50) is more than 299 µM. The values for the selectivity ratio in data set [2], in data set [4] and in data set [6] were more than 98, more than 26.5 and more than 61, respectively. Also, the values for the IC50 in the data set “cells [3]” and in the data set “cells [5]” were 11.3 µM and 4.9 µM, respectively.

In the case of `O=C(NNC(=O)c1ccc(C(F)(F)F)cc1)NC12CC3CC(CC(C3)C1)C2`, the CC50 with Vero turned out to be 94.3 µM. Moreover, the selectivity ratio in data set [2] amounted to 2.6.

For `O=C(NC1C2CC3CC(C2)CC1C3)c1ccc(C(F)(F)F)cc1` (stereo not drawn), in the data set on Vero, the CC50 was more than 309 µM. In addition, the selectivity ratio in data set [2] is more than 1430; in data set [4] it was more than 321; in data set [6], more than 543. Further, the IC50 turned out to be 0.96 µM in “cells [3]” and 0.569 µM in “cells [5]”.

For `O=C(NCC12CC3CC(CC(C3)C1)C2)c1ccc(C(F)(F)F)cc1`, the CC50 in the data set on Vero is more than 296 µM. Besides, the selectivity ratio in data set [2] is more than 1100; in data set [4], more than 239. The molecule also yielded an IC50 in the data set “cells [3]” of 1.24 µM.

Turning to `CCC12CC3CC(C1)CC(NNC(=O)c1ccc(C(F)(F)F)cc1)(C3)C2`, the CC50 in data set [1] was determined as 2.5 µM. In addition, in data set [2], the selectivity ratio came out at 1.5.

In the case of `CC12CC3CC(C)(C1)CC(C(=O)NNC(=O)c1ccc(C(F)(F)F)cc1)(C3)C2`, in data set [1], the CC50 was more than 254 µM. The selectivity ratio in data set [2] is more than 8.2.

As to `O=C(NN=C1C2CC3CC(C2)CC1C3)c1ccc(C(F)(F)F)cc1`, the CC50 in data set [1] was more than 297 µM. Moreover, the selectivity ratio in data set [2] is more than 1.5.

As for `CN(C(=O)c1ccc(C(F)(F)F)cc1)C12CC3CC(CC(C3)C1)C2`, the CC50 in the data set with Vero is more than 296 µM. Besides, the selectivity ratio was more than 61 in data set [2], more than 9 in data set [4] and more than 48 in data set [6]. Moreover, the IC50 was 32.9 µM in “cells [3]” and 6.17 µM in “cells [5]”.

Consider `CCC12CC3CC(C1)CC(NC(=O)c1ccc(C(F)(F)F)cc1)(C3)C2`, for which, in the data set with Vero, the CC50 is more than 280 µM. Besides, the figures for the selectivity ratio in data set [2], in data set [4] and in data set [6] were more than 68, more than 25 and more than 25, respectively. The IC50 in “cells [3]” and in the data set “cells [5]” was 11.1 µM throughout.

As to `CC(NNC(=O)c1ccc(C(F)(F)F)cc1)C12CC3CC(CC(C3)C1)C2` (racemic), the CC50 in data set [1] was determined as 14 µM. Further, the selectivity ratio in data set [2] was found to be 27.

Consider `O=C(NN1C(=O)[C@@H]2[C@@H]3C=C[C@@H]([C@H]4C[C@@H]34)[C@@H]2C1=O)c1ccc(C(F)(F)F)cc1` [TECOVIRIMAT], for which, in the data set on Vero, the CC50 is more than 266 µM. Moreover, the selectivity ratio is more than 100000 in data set [2], more than 50000 in data set [4] and more than 33000 in data set [6]. For the same molecule, the half-inhibitory concentration (IC50) in “cells [3]” worked out at 0.00532 µM; in the data set “cells [5]” it was 0.00806 µM.
